Measurements published in the M2OR odorant receptor database.

Key:
Settings in all cases: stereoisomer not certain
UniProt L7MU75 = target: T1, UniProt L7MU75
T1 sequence (whole entry): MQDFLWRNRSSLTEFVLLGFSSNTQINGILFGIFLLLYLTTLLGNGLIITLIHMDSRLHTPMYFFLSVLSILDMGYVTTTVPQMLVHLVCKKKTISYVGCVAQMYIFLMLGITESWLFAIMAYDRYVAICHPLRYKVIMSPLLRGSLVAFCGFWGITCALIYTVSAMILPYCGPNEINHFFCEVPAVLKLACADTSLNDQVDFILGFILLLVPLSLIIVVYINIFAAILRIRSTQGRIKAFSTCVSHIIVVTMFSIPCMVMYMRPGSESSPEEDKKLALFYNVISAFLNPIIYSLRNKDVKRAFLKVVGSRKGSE
In short: (§1)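 Transient luciferase assays in mammalian cell lines were common, though methods varied by source. The values come from published papers and their supplementary material, with extra details from the original authors when needed. Responsive refers to a measured signal the original authors judged statistically different from baseline, and non-responsive (inactive) to the remainder.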

UniProt L7N210 = target: T2, UniProt L7N210
T2 sequence (whole entry): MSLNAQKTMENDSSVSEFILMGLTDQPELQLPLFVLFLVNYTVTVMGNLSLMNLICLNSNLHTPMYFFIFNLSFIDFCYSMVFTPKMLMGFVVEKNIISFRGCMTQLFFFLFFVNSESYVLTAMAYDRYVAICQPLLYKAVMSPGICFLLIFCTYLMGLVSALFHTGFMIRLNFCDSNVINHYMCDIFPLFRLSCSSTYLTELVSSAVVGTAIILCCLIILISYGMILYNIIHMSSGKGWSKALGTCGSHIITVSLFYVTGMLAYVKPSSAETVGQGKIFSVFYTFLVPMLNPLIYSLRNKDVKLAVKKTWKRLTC
In short: as §1

UniProt Q3KPB0 = target: T3, UniProt Q3KPB0
T3 sequence (whole entry): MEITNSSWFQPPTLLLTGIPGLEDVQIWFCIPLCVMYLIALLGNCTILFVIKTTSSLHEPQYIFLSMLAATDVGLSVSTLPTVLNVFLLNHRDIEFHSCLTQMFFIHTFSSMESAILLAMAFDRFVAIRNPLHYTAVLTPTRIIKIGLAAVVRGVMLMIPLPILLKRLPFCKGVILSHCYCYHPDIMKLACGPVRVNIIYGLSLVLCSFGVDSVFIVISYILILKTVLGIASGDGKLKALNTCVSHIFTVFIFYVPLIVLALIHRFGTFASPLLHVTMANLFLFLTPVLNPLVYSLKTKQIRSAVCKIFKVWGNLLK
In short: as §1

UniProt Q3U0P3 = target: T4, UniProt Q3U0P3
T4 sequence (whole entry): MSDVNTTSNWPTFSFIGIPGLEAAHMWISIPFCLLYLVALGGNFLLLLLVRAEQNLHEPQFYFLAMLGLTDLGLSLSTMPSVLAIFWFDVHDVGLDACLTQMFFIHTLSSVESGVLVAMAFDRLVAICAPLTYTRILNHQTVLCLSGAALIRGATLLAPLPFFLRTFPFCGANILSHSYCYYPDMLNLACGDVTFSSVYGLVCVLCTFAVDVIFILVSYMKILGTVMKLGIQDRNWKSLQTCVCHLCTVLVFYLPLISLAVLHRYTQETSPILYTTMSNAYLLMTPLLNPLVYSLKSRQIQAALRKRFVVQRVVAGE
In short: as §1

UniProt Q7TQU8 = target: T5, UniProt Q7TQU8
T5 sequence (whole entry): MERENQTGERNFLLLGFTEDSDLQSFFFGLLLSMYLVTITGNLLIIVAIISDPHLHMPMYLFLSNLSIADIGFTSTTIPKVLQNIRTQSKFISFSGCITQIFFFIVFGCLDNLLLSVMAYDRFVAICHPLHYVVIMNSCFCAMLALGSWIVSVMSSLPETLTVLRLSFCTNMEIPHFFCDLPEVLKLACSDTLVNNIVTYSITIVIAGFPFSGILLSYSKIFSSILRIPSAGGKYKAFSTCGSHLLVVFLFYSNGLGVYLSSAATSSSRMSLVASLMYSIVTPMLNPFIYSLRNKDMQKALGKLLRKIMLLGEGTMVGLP
In short: as §1

UniProt Q7TR79 = target: T6, UniProt Q7TR79
T6 sequence (whole entry): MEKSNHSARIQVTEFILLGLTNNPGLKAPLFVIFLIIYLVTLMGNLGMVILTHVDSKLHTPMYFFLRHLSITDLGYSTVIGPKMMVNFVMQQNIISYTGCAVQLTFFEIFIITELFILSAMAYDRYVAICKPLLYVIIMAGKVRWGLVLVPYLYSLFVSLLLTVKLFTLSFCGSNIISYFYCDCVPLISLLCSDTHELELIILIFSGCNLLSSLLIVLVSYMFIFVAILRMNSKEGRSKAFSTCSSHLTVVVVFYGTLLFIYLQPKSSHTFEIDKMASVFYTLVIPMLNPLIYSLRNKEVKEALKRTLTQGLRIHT
In short: as §1

UniProt Q7TQV4 = target: T7, UniProt Q7TQV4
T7 sequence (whole entry): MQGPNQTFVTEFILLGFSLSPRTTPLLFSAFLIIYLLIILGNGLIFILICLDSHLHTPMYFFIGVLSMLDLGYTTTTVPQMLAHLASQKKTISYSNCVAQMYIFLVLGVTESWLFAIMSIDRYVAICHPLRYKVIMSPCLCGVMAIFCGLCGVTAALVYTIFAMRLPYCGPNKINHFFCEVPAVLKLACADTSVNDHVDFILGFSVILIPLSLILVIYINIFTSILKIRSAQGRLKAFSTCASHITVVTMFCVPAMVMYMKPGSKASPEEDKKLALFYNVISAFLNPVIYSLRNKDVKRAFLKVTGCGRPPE
In short: as §1

UniProt Q7TR71 = target: T8, UniProt Q7TR71
T8 sequence (whole entry): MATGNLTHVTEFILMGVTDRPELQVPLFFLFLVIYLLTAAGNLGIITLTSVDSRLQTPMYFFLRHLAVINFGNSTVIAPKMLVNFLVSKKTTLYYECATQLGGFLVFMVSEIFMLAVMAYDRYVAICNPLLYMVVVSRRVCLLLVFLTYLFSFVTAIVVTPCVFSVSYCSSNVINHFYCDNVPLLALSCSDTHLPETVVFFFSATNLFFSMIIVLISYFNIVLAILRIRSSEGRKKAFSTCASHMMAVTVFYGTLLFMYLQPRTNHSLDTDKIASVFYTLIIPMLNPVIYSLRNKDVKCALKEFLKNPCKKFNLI
In short: as §1

UniProt Q7TRA3 = target: T9, UniProt Q7TRA3
T9 sequence (whole entry): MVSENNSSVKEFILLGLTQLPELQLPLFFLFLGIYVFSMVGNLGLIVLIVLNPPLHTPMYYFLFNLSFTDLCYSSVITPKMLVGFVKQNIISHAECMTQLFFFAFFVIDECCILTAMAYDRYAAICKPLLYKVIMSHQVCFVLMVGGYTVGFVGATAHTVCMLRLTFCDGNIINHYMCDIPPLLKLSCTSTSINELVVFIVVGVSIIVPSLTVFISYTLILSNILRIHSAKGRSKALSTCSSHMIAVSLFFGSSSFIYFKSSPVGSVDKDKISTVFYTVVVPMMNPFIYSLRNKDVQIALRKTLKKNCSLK
In short: as §1

UniProt Q7TRE4 = target: T10, UniProt Q7TRE4
T10 sequence (whole entry): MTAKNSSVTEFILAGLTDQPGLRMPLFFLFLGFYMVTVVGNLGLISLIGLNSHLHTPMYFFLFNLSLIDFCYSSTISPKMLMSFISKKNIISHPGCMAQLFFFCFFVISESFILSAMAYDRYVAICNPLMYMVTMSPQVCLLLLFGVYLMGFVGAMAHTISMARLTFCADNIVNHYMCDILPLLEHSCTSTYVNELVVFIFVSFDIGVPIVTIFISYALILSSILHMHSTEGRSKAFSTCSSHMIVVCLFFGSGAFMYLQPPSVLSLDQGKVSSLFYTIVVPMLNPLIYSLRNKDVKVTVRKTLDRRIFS
In short: as §1

UniProt Q7TRN9 = target: T11, UniProt Q7TRN9
T11 sequence (whole entry): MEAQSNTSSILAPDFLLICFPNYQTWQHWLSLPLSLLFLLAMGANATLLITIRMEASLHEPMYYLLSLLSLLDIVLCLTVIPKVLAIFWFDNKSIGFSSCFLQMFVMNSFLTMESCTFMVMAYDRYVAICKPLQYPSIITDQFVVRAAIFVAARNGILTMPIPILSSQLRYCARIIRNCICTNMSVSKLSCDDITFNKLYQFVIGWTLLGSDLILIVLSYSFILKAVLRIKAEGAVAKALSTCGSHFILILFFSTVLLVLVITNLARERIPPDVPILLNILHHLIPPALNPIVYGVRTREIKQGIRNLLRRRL
In short: as §1
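Also: active if original authors judged signal statistically different from baseline.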

| SMILES | odorant receptor agonist call (UniProt L7MU75) | odorant receptor agonist call (UniProt L7N210) | odorant receptor agonist call (UniProt Q3KPB0) | odorant receptor agonist call (UniProt Q3U0P3) | odorant receptor agonist call (UniProt Q7TQU8) | odorant receptor agonist call (UniProt Q7TR79) | odorant receptor agonist call (UniProt Q7TQV4) | odorant receptor agonist call (UniProt Q7TR71) | odorant receptor agonist call (UniProt Q7TRA3) | odorant receptor agonist call (UniProt Q7TRE4) | odorant receptor agonist call (UniProt Q7TRN9) |
| --- | --- | --- | --- | --- | --- | --- | --- | --- | --- | --- | --- |
| CCCC(C)C(=O)OCC (stereo not drawn) | inactive | inactive | inactive | inactive | inactive | inactive | – | – | – | – | – |
| C=CCOC(=O)CCCCCC | inactive | inactive | inactive | inactive | inactive | inactive | inactive | inactive | inactive | inactive | – |
| C1CCOC1 | inactive | inactive | inactive | inactive | inactive | inactive | – | – | – | – | – |
| CCCCCCCCS | inactive | inactive | inactive | inactive | inactive | inactive | inactive | inactive | inactive | inactive | – |
| CCCCCCC(C)=O | inactive | inactive | inactive | inactive | inactive | inactive | inactive | inactive | inactive | inactive | – |
| CCCCCCO | inactive | inactive | inactive | inactive | inactive | inactive | inactive | inactive | inactive | inactive | inactive |
| CCCCCOC(=O)CCCCC | inactive | inactive | inactive | inactive | inactive | inactive | inactive | inactive | inactive | inactive | – |
| C=C1C2CCC(C2)C1(C)C (stereo not drawn) | inactive | inactive | inactive | inactive | inactive | inactive | – | – | – | – | – |
| CC(=O)OCC=C(C)C | inactive | inactive | inactive | inactive | inactive | inactive | active | inactive | inactive | inactive | – |
| CCC=CCCCCC=O | inactive | inactive | inactive | inactive | inactive | inactive | – | – | – | – | – |
| CSSCc1ccco1 | inactive | inactive | inactive | inactive | inactive | inactive | – | – | – | – | – |
| CCCC=O | inactive | inactive | inactive | inactive | inactive | inactive | – | – | – | – | – |
| CCc1ccc(O)cc1 | inactive | active | inactive | inactive | inactive | inactive | – | – | – | – | – |
| C=CC(=C)CCC=C(C)CCC=C(C)C | inactive | inactive | inactive | inactive | inactive | inactive | – | – | – | – | – |
| CC(C)CS | inactive | inactive | inactive | inactive | inactive | inactive | – | – | – | – | – |
| CCCCCCC(=O)OCCCC | inactive | inactive | inactive | inactive | inactive | inactive | – | – | – | – | – |
| CCSCC | inactive | inactive | inactive | inactive | inactive | inactive | – | – | – | – | – |
| CCCCCC(=Cc1ccccc1)C(OC)OC | inactive | inactive | inactive | inactive | inactive | inactive | – | – | – | – | – |
| CCCCCC(C=O)=Cc1ccccc1 | inactive | inactive | inactive | inactive | inactive | inactive | – | – | – | – | – |
| Cc1c(C)c(C)c(C=O)c(C)c1C | inactive | active | inactive | inactive | inactive | inactive | – | – | – | – | – |
| CC(=O)OC1(C)CCC23CC1C(C)(C)C2CCC3C (stereo not drawn) | inactive | inactive | inactive | active | active | inactive | – | – | – | – | – |
| OCC=Cc1ccccc1 | inactive | active | inactive | inactive | inactive | inactive | – | – | – | – | – |
| CCCCCCCCCCCO | inactive | inactive | inactive | inactive | inactive | inactive | – | – | – | – | – |
| CSSSC | inactive | inactive | inactive | inactive | inactive | inactive | – | – | – | – | – |
| CCCCCCCCCC=CC=O | inactive | inactive | inactive | inactive | inactive | inactive | – | – | – | – | – |
| C=C(CC)CCCC(C)(C)O | inactive | inactive | inactive | inactive | inactive | inactive | – | – | – | – | – |
| CC(=O)C=CC1=C(C)CCCC1(C)C | inactive | inactive | inactive | inactive | inactive | inactive | – | – | – | – | – |
| C1CCOCC1 | inactive | inactive | inactive | inactive | inactive | inactive | – | – | – | – | – |
